Source: PubChem BioAssay AID493091 (Sanford-Burnham Center for Chemical Genomics, 2011)
The campaign covered roughly 340,000 compounds. About 3,000 (0.88%) were called active. Only a selection was taken, and actives are over-represented in it overall. Values without a mark were called inactive.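 How the source made its calls: active means inhibition above about 50% at 20 µM (limit read from the data); inactive means the rest.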

Target: Carboxy-terminal domain RNA polymerase II polypeptide A small phosphatase 1 (Homo sapiens) (UniProt Q9GZU7)
Experiment: inhibition of human SCP1 dephosphorylation activity – biochemical, colorimetric, uHTS, primary screen (AID 493091);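 further: plate controls were DMSO wells with enzyme for no effect and wells lacking enzyme for full effect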
Conditions: Recombinant Scp1, phosphopeptide, malachite green phosphate absorbance; at 20 µM; stronger effect = higher value
Outline: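 System: truncated SCP-1 phosphatase (76-261aa); medium: Tris acetate buffer pH 5.5 with MgCl2 and Tween-20; incubation: 45 min room-temperature reaction, 5 min colour, 30 min stabiliser; compound: single 20 µM dose, 1% DMSO; reagent: Phosphorylated 17-residue peptide substrate; read-out: % inhibition at 20 µM; technique: colorimetric free-phosphate detection, absorbance 630 nm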

Carboxy-terminal domain RNA polymerase II polypeptide A small phosphatase 1 (Homo sapiens), sequence (Q9GZU7 76-261 limits assumed): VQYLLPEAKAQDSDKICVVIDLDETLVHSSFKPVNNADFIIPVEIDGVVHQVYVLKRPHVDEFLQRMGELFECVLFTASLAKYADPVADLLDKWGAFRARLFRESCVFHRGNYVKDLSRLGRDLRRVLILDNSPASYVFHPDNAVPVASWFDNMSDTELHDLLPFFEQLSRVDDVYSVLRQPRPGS

Structure (SMILES)	inhibition
CN(CCOc1ccccc1)C(=O)c1cc(-c2ccco2)nc2ccccc12	49%
Cc1ccc(NC(=O)C(=O)NCc2ccco2)c(C)c1	-2.49%
O=C(CNC(=O)C12CC3CC(CC(C3)C1)C2)OCC(=O)N1CCCCC1	-0.76%
Cc1ccnc(-n2sc3ccccc3c2=O)n1	70.8% (active)
O=C1CCC/C=C\C[C@@H](CC(=O)N(CCO)Cc2ccccc2)C(=O)NCCO1	-0.23%
COC(=O)c1cc(OC)c(OC)cc1NC(=O)C1CCCO1 (stereo unspecified)	-6.55%
Cc1cc(C(=O)OCC(=O)N2c3ccccc3NC(=O)C2(C)C)c(C)n1-c1ccccc1	-10.3%
O=C1C(=O)N(c2ccccc2)c2ccccc21	-4.37%
COc1ccc(S(=O)(=O)N(C)CC(=O)N2CCCC2)cc1Cl	-2.74%
CC1CCN(C(=O)Cn2nnnc2CN2CCOCC2)CC1	-6.52%
COc1ccc2[nH]c(C(=O)N3CCN(C)CC3)c(C)c2c1	-4.55%
CCC(C)N1CC(=O)N2Cc3[nH]c4ccccc4c3C[C@H]2C1=O (stereo partly specified)	-3.96%
O=C(CCC1CCCN(C(=O)Cc2ccc(F)cc2)C1)N1CCN(c2ccccn2)CC1 (stereo unspecified)	-6.06%
NNC(=O)C1CC(O)CN1S(=O)(=O)c1ccc(Cl)cc1 (stereo unspecified)	-8.23%
COc1cc(/C=C/C(=O)OCC(=O)NC2CC2)cc(OC)c1OC	8.5%
O=C(CNC(=O)c1ccc(Br)o1)Nc1ccccc1	-5.1%
Cc1nc2ccc(C(=O)N(C)CC3CCCN(CCc4ccc(Cl)cc4)C3)cc2[nH]1 (stereo unspecified)	-5.73%
Cc1nnc(SCC(=O)Nn2cnnc2)s1	-3.13%
CCOC(=O)C1(S(=O)(=O)c2ccc(Cl)cc2)CCN(Cc2ccccc2)CC1	-6.96%
C=Cc1ccc(C(=O)N2CCCC(CCC(=O)N3CCN(c4ccccn4)CC3)C2)cc1 (stereo unspecified)	87.9% (active)
CCOC(=O)c1sc(NC(=O)CSc2nc(C)cc(C(F)(F)F)n2)c(C#N)c1C	-3.8%

Structure (SMILES)	inhibition
COc1ccc(CC(=O)N2N=C(C)CC2(O)C(F)(F)F)cc1 (stereo unspecified)	-2.15%
Cc1ccccc1NC(=O)CSC(=O)c1ccccc1	-4.57%
CC1CCN(c2ccc(C(=O)Nc3nnc(C4CC4)s3)cc2[N+](=O)[O-])CC1	-0.75%
Cc1noc(C)c1NC(=O)Nc1ccc2c(c1)C(=O)N([C@H](C)CO)C[C@H](C)[C@@H](CN(C)C(=O)Nc1ccccc1)O2	35.8%
Nc1ccc(C(=O)NCc2ccccc2)cc1	-1.69%
CCOC(=O)C1CCCN(C(=O)/C=C/c2ccc(OC)cc2)C1 (stereo unspecified)	0.29%
Cc1ccc(NC(=O)COc2ccc(/C=N\NC(=O)c3cccnc3)cc2)cc1C	73% (active)
O=C(c1ccccc1)c1ccc(C(=O)N2CCN(c3ccccc3)CC2)cc1	0.99%
NC(=O)C1=C[C@H](c2csc3ccccc23)C[C@H](OCc2ccc(CO)cc2)O1	-0.48%
Cn1nc(C(C)(C)C)c([N+](=O)[O-])c1C(N)=O	-0.65%
Cc1cccc(-[n+]2c(-c3cccc(Br)c3)[nH]c3nc4ccccc4nc32)c1	-8.9%
COc1cc(C2C3=C(CCCC3=O)OC3=C2C(=O)CCC3)ccc1OCC(=O)Nc1ccccc1	4.63%
c1ccc(C(c2ccccc2)N2CCN(Cc3nnnn3C3CCCCC3)CC2)cc1	5.01%
COC(=O)c1ccccc1NC(=O)C1(S(=O)(=O)c2ccc(Cl)cc2)CC1	82.2% (active)
C[N+](C)(C)CCNC(=O)c1cc[n+](Cc2ccccc2)c(/C=N/O)c1	99.5% (active)
CCOc1ccc(NC(=O)c2ccc(NC(=O)COC(=O)c3ccc(NC(=O)CC#N)cc3)cc2)cc1	85.9% (active)
COc1c(C(C)C)oc2cc3oc(=O)ccc3cc12	-9.44%
COC(=O)/C=C\C(=O)Nc1cccc([N+](=O)[O-])c1	-2.7%
Cc1cccc(N=Nc2c(O)[nH]c3ccc(F)cc23)c1	-10.6%
CCOCCCNC(=S)Nc1ccc2nc(N3CCN(CC)CC3)cc(C)c2c1	-1.55%
NC(=O)NC(=O)CSc1nc2cc([N+](=O)[O-])ccc2n1-c1cccc(C(F)(F)F)c1	62.8% (active)

Structure (SMILES)	inhibition
Cc1ccc(N=Cc2c(O)cc(C)oc2=O)c(C)c1	-1.31%
CC(=O)c1sc2nc(SCC(=O)N3CCCCC3)[nH]c(=O)c2c1C	7.94%
Cc1ccc2nc3c(cc(C(=O)NCCc4ccccc4)c(=N)n3CC3CCCO3)c(=O)n2c1 (stereo unspecified)	1.78%
CC(=O)c1ccc(NC(=O)C(C)N(C)CC(=O)Nc2ccccc2Cl)cc1 (stereo unspecified)	9.97%
O=C(CN1CCN(c2ccc(Cl)cc2)CC1)c1ccccc1	52% (active)
Cc1ccccc1C1CC(c2cccs2)=NN1S(C)(=O)=O (stereo unspecified)	4.93%
CCN(CC)C(=O)CS(=O)CC(=O)Nc1cc(OCCOC)c(Cl)cc1Cl (stereo unspecified)	1.24%
CSc1ccc(/C=N/NC(=O)c2cccc(Cl)c2)cc1	63.9% (active)
O=C(O)c1ccc(NS(=O)(=O)c2cccc3nsnc23)cc1	-2.95%
Cc1ccc(CNC(=O)C(=O)c2cn(CC(=O)N3CCCC3)c3ccccc23)cc1	-10.2%
Cc1ccc(-n2c(O)c(C=Nc3ccc(S(=O)(=O)Nc4ncccn4)cc3)c3ccccc3c2=O)cc1C	-12.6%
Cc1ccc(S(=O)(=O)Nc2nc(N)n(-c3ccccc3)n2)cc1	-3.38%
O=C(NN1C(=O)C2C3C=CC(O3)C2C1=O)c1ccncc1 (stereo unspecified)	0.55%
Cc1nnc(SCC(=O)Nc2ccc(S(=O)(=O)Nc3ccc(Cl)nn3)cc2)s1	79.2% (active)
Cc1noc(C)c1NC(=O)Nc1ccc2c(c1)C(=O)N([C@H](C)CO)C[C@H](C)[C@@H](CN(C)C(=O)Nc1ccc(C(F)(F)F)cc1)O2	50.3% (active)
CSc1nnc(SCc2nc3sc(C(=O)O)c(C)c3c(=O)[nH]2)s1	74% (active)
CCn1ncc(C2=NOC(C(=O)Nc3ccccc3C(=O)OC)C2)c1C (stereo unspecified)	-6.5%
COCCCn1c(SCC(=O)NC2CCCC2)nnc1-c1ccccc1	-9.75%
O=C(Cc1ccc([N+](=O)[O-])cc1)N/N=C/c1ccco1	-11.8%
